Test results as given in ChEMBL document CHEMBL1139214, “Lyngbyastatin 4, a dolastatin 13 analogue with elastase and chymotrypsin inhibitory activity from the marine cyanobacterium Lyngbya confervoides” (J Nat Prod, 2007).
Activity calls are given as the source filed them. The calls are words filed in the database; no cut-off is given here.

Experiments:
Bos taurus = species on record: Bos taurus; assay: Selectivity for bovine alpha chymotrypsin over bovine thrombin
[1] = biological target: Plasminogen (Homo sapiens) (UniProt P00747); assay: Inhibition of human plasma plasmin upto 30 uM; type: cell-free
[2] = Inhibition of bovine pancreatic alpha chymotrypsin; parameters: species or system Bos taurus
Summary of the method: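 Bovine pancreatic α-chymotrypsin (1 mg/mL enzyme solution) in 50 mM Tris-HCl, 100 mM NaCl, 1 mM CaCl2, pH 7.8. Test solution added, then 2 mM N-succinyl-Gly-Gly-Phe-p-nitroanilide substrate solution. Absorbance increase at 405 nm followed for 30 min. Dose–response analysis, IC50 determined.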

[3] = Selectivity for porcine elastase over human plasmin
[4] = Selectivity for bovine alpha chymotrypsin over human plasmin
[5] = Selectivity for porcine elastase over bovine thrombin
Sus scrofa [6] = species on record: Sus scrofa; assay: Selectivity for porcine elastase over porcine trypsin
Sus scrofa [7] = species on record: Sus scrofa; assay: Inhibition of porcine pancreatic trypsin upto 30 uM
Summary of the method: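 Porcine pancreatic trypsin (1 mg/mL enzyme solution) in 50 mM Tris-HCl, 100 mM NaCl, 1 mM CaCl2, pH 7.8. Test solution added, then 2 mM Nα-benzoyl-DL-arginine 4-nitroanilide hydrochloride substrate solution. Absorbance increase at 405 nm followed for 30 min. Dose–response analysis.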

Prothrombin (Bos taurus) = Prothrombin (Bos taurus) (UniProt P00735); assay: Inhibition of bovine plasma thrombin upto 30 uM; type: cell-free
[8] = Inhibition of porcine pancreatic elastase; parameters: species or system Sus scrofa
Summary of the method: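 Porcine pancreatic elastase (75 µg/mL enzyme solution) preincubated with compound in Tris-HCl, pH 8.0, at 30 °C for 20 min. Then 2 mM N-succinyl-Ala-Ala-Ala-p-nitroanilide substrate solution added. Absorbance increase at 405 nm read over 3–30 min. Dose–response analysis, IC50 determined.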

[9] = Selectivity for bovine alpha chymotrypsin over porcine trypsin

Chain of Plasminogen (Homo sapiens) (P00747 97-580 limits assumed): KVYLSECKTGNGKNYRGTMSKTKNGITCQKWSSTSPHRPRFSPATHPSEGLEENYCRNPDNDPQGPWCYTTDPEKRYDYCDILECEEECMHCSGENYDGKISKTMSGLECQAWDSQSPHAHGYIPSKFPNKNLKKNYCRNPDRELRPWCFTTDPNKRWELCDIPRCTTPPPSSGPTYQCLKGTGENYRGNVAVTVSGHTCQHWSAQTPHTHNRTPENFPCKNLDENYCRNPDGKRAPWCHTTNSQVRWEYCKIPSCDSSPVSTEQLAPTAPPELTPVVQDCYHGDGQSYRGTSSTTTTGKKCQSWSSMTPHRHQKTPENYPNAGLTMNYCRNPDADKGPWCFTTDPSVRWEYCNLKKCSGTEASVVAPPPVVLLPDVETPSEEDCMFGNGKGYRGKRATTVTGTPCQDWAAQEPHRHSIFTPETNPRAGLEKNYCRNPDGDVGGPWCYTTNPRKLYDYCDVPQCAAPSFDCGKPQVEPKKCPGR
Chain of Plasminogen (Homo sapiens) (P00747 581-810 limits assumed): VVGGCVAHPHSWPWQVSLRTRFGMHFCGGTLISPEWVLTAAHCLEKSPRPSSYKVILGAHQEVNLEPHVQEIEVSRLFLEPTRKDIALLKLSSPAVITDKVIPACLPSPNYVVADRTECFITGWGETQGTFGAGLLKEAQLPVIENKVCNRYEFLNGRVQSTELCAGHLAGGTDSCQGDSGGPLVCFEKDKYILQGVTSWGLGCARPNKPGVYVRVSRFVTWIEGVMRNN

In the case of `C/C=C1\NC(=O)[C@@H](NC(=O)[C@H](CCc2ccc(O)cc2)NC(=O)[C@H](C)NC(=O)[C@H](O)COS(=O)(=O)O)[C@@H](C)OC(=O)[C@H](C(C)C)NC(=O)[C@H](Cc2ccc(O)cc2)N(C)C(=O)[C@H](Cc2ccccc2)N2C(=O)[C@H](CC[C@H]2O)NC1=O` [LYNGBYASTATIN 4], the Selectivity ratio (Bos taurus) is reported as over 100, the Activity [1] is reported as “inactive” and the IC50 [2] is reported as 300 nM. For the same compound, the Selectivity ratio [3] was over 1000, the Selectivity ratio [4] was over 100 and the Selectivity ratio [5] was over 1000. For the same compound, the Selectivity ratio (Sus scrofa [6]) was over 1000, the Activity (Sus scrofa [7]) was “inactive” and the Activity (Prothrombin (Bos taurus)) was “inactive”. It also gave an IC50 [8] of 30 nM and a Selectivity ratio [9] of over 100.
